In ChEMBL document CHEMBL1275441, “Effect of impaired renal function on the pharmacokinetics of tomopenem (RO4908463/CS-023), a novel carbapenem” (Antimicrob Agents Chemother, 2008):

How the values were obtained:
[1] = tested on: Homo sapiens; assay: Drug metabolism in human with creatinine clearance of =< 30 ml/min assessed as RO4957463 AUC (infinity) at 1500 mg, iv administered as single dose measured after 60 mins; assay type: ADME, organism-based; design: dose 1500 mg, time infinity, route intravenous; conditions: in vivo, 1 h
Procedure, shortened: (§1)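 Single 1,500 mg i.v. infusion over 60 min, eight subjects per renal-function group (creatinine clearance by Cockcroft-Gault at screening). Blood was sampled predose and at 1–48 h, and the plasma was stabilized 1:1 with 0.5 M MOPS pH 6.0, kept from light and frozen at −70°C. Parent and metabolite were measured by a validated bioanalytical method. Noncompartmental analysis: t1/2 = ln2/λz from ≥3 terminal points, Cmax/Tmax from raw data, ratio = AUC∞ metabolite/parent.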

[2] = tested on: Homo sapiens; assay: Drug metabolism in human with creatinine clearance of => 80 ml/min assessed as RO4957463 apparent half life at 1500 mg, iv administered as single dose; assay type: ADME, organism-based; conditions: in vivo; procedure, shortened: as §1
[3] = tested on: Homo sapiens; assay: Drug metabolism in human with creatinine clearance of 50-79 ml/min assessed as RO4957463 AUC (infinity) at 1500 mg, iv administered as single dose measured after 60 mins; assay type: ADME, organism-based; design: dose 1500 mg, time infinity, route intravenous; conditions: in vivo, 1 h; procedure, shortened: as §1
[4] = AUC (infinity) in human with creatinine clearance of 30-49 ml/min at 1500 mg, iv administered as single dose measured after 60 mins; assay type: ADME, organism-based; design: dose 1500 mg, route intravenous, time infinity; conditions: plasma; procedure, shortened: as §1
[5] = Dose normalized excretion in human with creatinine clearance of =< 30 ml/min at 1500 mg, iv administered as single dose after 24 hrs; assay type: ADME, organism-based; conditions: in vivo, read-out: Activity
Procedure, shortened: (§2)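 After a single 1,500 mg i.v. infusion over 60 min, urine was collected 0–6, 6–12 and 12–24 h post-dose, with volume and pH recorded. Aliquots were mixed 1:1 with 0.5 M MOPS, protected from light and frozen at −70°C. Parent and metabolite were assayed by a validated method. CLR = Ae24/plasma AUC24. n = 8 per group, mean ± SD.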

[6] = Total clearance in healthy human at 700 mg, iv administered as single dose; assay type: ADME, organism-based; conditions: in vivo
[7] = AUC (infinity) in human with creatinine clearance of 50-79 ml/min at 1500 mg, iv administered as single dose measured after 60 mins; assay type: ADME, organism-based; design: dose 1500 mg, route intravenous, time infinity; conditions: plasma; procedure, shortened: as §1
[8] = Tmax in human with creatinine clearance of 50-79 ml/min at 1500 mg, iv administered as single dose; assay type: ADME, organism-based; conditions: in vivo
Procedure, shortened: (§3)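 Eight subjects per CL_CR group (Cockcroft-Gault) received 1,500 mg i.v. over 60 min. Plasma was sampled predose and from 1 to 48 h, mixed with equal-volume 0.5 M MOPS pH 6.0, frozen at −70°C light-protected, and assayed by a validated method. Parameters were derived noncompartmentally from actual times, with T_max taken from raw data as a median and CL/V_ss as means ± SD.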

[9] = Apparent half-life in human with creatinine clearance of 50-79 ml/min at 1500 mg, iv administered as single dose; assay type: ADME, organism-based; conditions: in vivo; procedure, shortened: as §1
[10] = Apparent half-life in human with creatinine clearance of => 80 ml/min at 1500 mg, iv administered as single dose; assay type: ADME, organism-based; conditions: in vivo; procedure, shortened: as §1
[11] = Total clearance in human with creatinine clearance of => 80 ml/min at 1500 mg, iv administered as single dose measured after 60 mins; assay type: ADME, organism-based; conditions: in vivo; procedure, shortened: as §3
[12] = tested on: Homo sapiens; assay: Drug excretion in human with creatinine clearance of =< 30 ml/min at 1500 mg, iv administered as single dose after 24 hrs; assay type: ADME, organism-based; conditions: in vivo; procedure, shortened: as §2
[13] = AUC (infinity) in human with creatinine clearance of =< 30 ml/min at 1500 mg, iv administered as single dose measured after 60 mins; assay type: ADME, organism-based; design: dose 1500 mg, time infinity, route intravenous; conditions: plasma; procedure, shortened: as §1
[14] = tested on: Homo sapiens; assay: Drug metabolism in human with creatinine clearance of =< 30 ml/min assessed as RO4957463 Tmax at 1500 mg, iv administered as single dose; assay type: ADME, organism-based; conditions: in vivo; procedure, shortened: as §1
[15] = Total clearance in human with creatinine clearance of 30-49 ml/min at 1500 mg, iv administered as single dose measured after 60 mins; assay type: ADME, organism-based; conditions: in vivo; procedure, shortened: as §3
[16] = tested on: Homo sapiens; assay: Ratio of RO4957463 AUC (infinity) to compound AUC (infinity)) in human with creatinine clearance of =< 30 ml/min at 1500 mg, iv administered as single dose measured after 60 mins; assay type: ADME, organism-based; conditions: in vivo, 1 h; procedure, shortened: as §1
[17] = tested on: Homo sapiens; assay: Drug metabolism in human with creatinine clearance of 50-79 ml/min assessed as RO4957463 Cmax at 1500 mg, iv administered as single dose measured after 60 mins; assay type: ADME, organism-based; design: dose 1500 mg, route intravenous; conditions: in vivo, 1 h; procedure, shortened: as §1
[18] = Cmax in human with creatinine clearance of => 80 ml/min at 1500 mg, iv administered as single dose measured after 60 mins; assay type: ADME, organism-based; design: dose 1500 mg, route intravenous; conditions: in vivo; procedure, shortened: as §1
[19] = Cmax in human with creatinine clearance of 50-79 ml/min at 1500 mg, iv administered as single dose measured after 60 mins; assay type: ADME, organism-based; design: dose 1500 mg, route intravenous; conditions: in vivo; procedure, shortened: as §1
[20] = tested on: Homo sapiens; assay: Drug metabolism in human with creatinine clearance of 30-49 ml/min assessed as RO4957463 AUC (infinity) at 1500 mg, iv administered as single dose measured after 60 mins; assay type: ADME, organism-based; design: dose 1500 mg, route intravenous, time infinity; conditions: in vivo, 1 h; procedure, shortened: as §1
[21] = tested on: Homo sapiens; assay: Ratio of RO4957463 AUC (infinity) to compound AUC (infinity) in human with creatinine clearance of => 80 ml/min at 1500 mg, iv administered as single dose measured after 60 mins; assay type: ADME, organism-based; conditions: in vivo, 1 h; procedure, shortened: as §1
[22] = Total clearance in human with creatinine clearance of 50-79 ml/min at 1500 mg, iv administered as single dose measured after 60 mins; assay type: ADME, organism-based; conditions: in vivo; procedure, shortened: as §3
[23] = Renal clearance in human with creatinine clearance of => 80 ml/min at 1500 mg, iv administered as single dose after 24 hrs; assay type: ADME, organism-based, Kidney; conditions: in vivo, read-out: CL_renal (converted)
Procedure, shortened: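 Single 1,500 mg i.v. infusion over 60 min, with 8 subjects per renal-function group (CL_CR by Cockcroft-Gault at screening). Urine was collected at 0–6, 6–12 and 12–24 h, volume and pH recorded, and aliquots mixed 1:1 with 0.5 M MOPS. Samples were frozen at −70°C, protected from light, and assayed by a validated method. CL_R = A_e24/AUC₂₄.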

[24] = tested on: Homo sapiens; assay: Drug metabolism in human with creatinine clearance of 30-49 ml/min assessed as RO4957463 Cmax at 1500 mg, iv administered as single dose measured after 60 mins; assay type: ADME, organism-based; design: dose 1500 mg, route intravenous; conditions: in vivo, 1 h; procedure, shortened: as §1
[25] = AUC (infinity) in human with creatinine clearance of => 80 ml/min at 1500 mg, iv administered as single dose measured after 60 mins; assay type: ADME, organism-based; design: dose 1500 mg, time infinity, route intravenous; conditions: plasma; procedure, shortened: as §1
[26] = tested on: Homo sapiens; assay: Ratio of RO4957463 AUC (infinity) to compound AUC (infinity) in human with creatinine clearance of 30-49 ml/min at 1500 mg, iv administered as single dose measured after 60 mins; assay type: ADME, organism-based; conditions: in vivo, 1 h; procedure, shortened: as §1

- AUC [1]: 490 µg·h/mL
- t1/2 [2]: 2.98 h
- AUC [3]: 37.3 µg·h/mL
- AUC(0-inf) [4]: 517 µg·h/mL
- dose excreted at 24 h [5]: 41.2%
- clearance [6]: 135 mL/min
- AUC(0-inf) [7]: 304 µg·h/mL
- Tmax [8]: 1 h
- half-life [9]: 3 h
- half-life [10]: 2.23 h
- clearance [11]: 135 mL/min
- Activity [12]: 618 mg
- AUC(0-inf) [13]: 1040 µg·h/mL
- Tmax [14]: 13.5 h
- clearance [15]: 51 mL/min
- Ratio [16]: 0.49
- Cmax [17]: 4.31 µg/mL
- Cmax [18]: 81.4 µg/mL
- Cmax [19]: 106 µg/mL
- AUC [20]: 115 µg·h/mL
- Ratio [21]: 0.1
- clearance [22]: 84.7 mL/min
- CL renal at 24 h [23]: 77.2 mL/min
- Cmax [24]: 5.24 µg/mL
- AUC(0-inf) [25]: 191 µg·h/mL
- Ratio [26]: 0.21
Compound: C[C@@H](O)[C@H]1C(=O)N2C(C(=O)O)=C(S[C@H]3C[C@@H](C(=O)N4CC[C@H](NC(=O)CNC(=N)N)C4)N(C)C3)[C@H](C)[C@H]12 [TOMOPENEM]
